Measured values published in PubChem BioAssay AID493079 (The Scripps Research Institute Molecular Screening Center, 2011).
The source made the active and inactive calls.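 The calls were made as follows: active = IC50 of 10 µM or lower for blocking Epstein-Barr viral protein EBNA-1 from binding DNA; inactive = IC50 above 10 µM.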

Target: EBNA-1 DNA-binding domain (Epstein-Barr virus)
Assay: EBNA-1 DNA-binding inhibitor potency, late-stage follow-up, biochemical, fluorescence polarization, dose response, assay provider data (AID 493079)
Conditions: recombinant EBNA1 DBD, Cy5-DNA fluorescence polarization
Outline: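 Signal: Cy5 fluorescence polarization; assay system: EBNA-1 DBD (aa 448-610), E. coli-expressed; compound dosing: dose-response series of powder compound samples; probe or stimulus: Cy5 hairpin DNA probe, 36 bp; measure: IC50 from lowered polarization, reflecting more unbound DNA probe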

IC50 | Structure (SMILES)
> 148 µM (inactive) | COc1cccc2sc(NC(=O)c3ccc(C)c(C)c3)nc12
> 148 µM (inactive) | Cc1ccc(C(=O)Nc2nc3cc(F)ccc3s2)cc1C
> 148 µM (inactive) | Cc1ccc(C(=O)Nc2nc3cc(Br)ccc3s2)cc1C
> 148 µM (inactive) | Cc1cc(C(=O)CSc2nnnn2-c2ccccc2)c(C)n1Cc1cccs1
inactive | CS(=O)(=O)c1ccc2nc(NC(=O)c3ccc(Cl)cc3)sc2c1
inactive | Cc1cc(C(=O)CSc2nnnn2-c2ccccc2)c(C)n1C
> 148 µM (inactive) | COc1ccc2nc(NC(=O)c3ccc(C)c(C)c3)sc2c1
> 148 µM (inactive) | Cc1ccccc1-n1nnnc1SCC(=O)c1cc(C)n(CC2CCCO2)c1C (stereo not given)
> 148 µM (inactive) | Cc1ccc(C(=O)Nc2nc3ccc(Br)cc3s2)cc1C
inactive | COc1cccc(C(=O)Nc2nc3ccc(S(C)(=O)=O)cc3s2)c1
> 148 µM (inactive) | O=C(CSc1nnnn1-c1ccccc1)c1ccn(CC2CCCO2)c1 (stereo not given)
5.47 µM | Cc1ccc(-n2nnnc2SCC(=O)c2cc(C)n(CC3CCCO3)c2C)cc1 (stereo not given)
> 148 µM (inactive) | Cc1cc(C(=O)CSc2nnnn2C)c(C)n1CC1CCCO1 (stereo not given)
> 148 µM (inactive) | CS(=O)(=O)c1ccc2nc(NC(=O)c3ccccc3Cl)sc2c1
> 148 µM (inactive) | Cc1ccccc1C(=O)Nc1nc2ccc(S(C)(=O)=O)cc2s1
> 148 µM (inactive) | CCn1c(C)cc(C(=O)CSc2nnnn2-c2ccccc2)c1C
> 148 µM (inactive) | Cc1cccc(-n2nnnc2SCC(=O)c2cc(C)n(CC3CCCO3)c2C)c1 (stereo not given)
inactive | Cc1cccc(C(=O)Nc2nc3ccc(S(C)(=O)=O)cc3s2)c1
inactive | COc1ccc(-n2nnnc2SCC(=O)c2cc(C)n(CC3CCCO3)c2C)cc1 (stereo not given)
> 148 µM (inactive) | CS(=O)(=O)c1ccc2nc(NC(=O)c3cccc(F)c3)sc2c1
> 148 µM (inactive) | Cc1ccc(C(=O)Nc2nc3ccc(S(C)(=O)=O)cc3s2)cc1
> 148 µM (inactive) | Cc1cc(C(=O)CSc2nnnn2-c2ccc(Cl)cc2)c(C)n1CC1CCCO1 (stereo not given)
> 148 µM (inactive) | CS(=O)(=O)c1ccc2nc(NC(=O)c3cccc(Cl)c3)sc2c1
inactive | COc1ccc(C(=O)Nc2nc3ccc(S(C)(=O)=O)cc3s2)cc1
> 148 µM (inactive) | COc1ccccc1C(=O)Nc1nc2ccc(S(C)(=O)=O)cc2s1
> 148 µM (inactive) | CS(=O)(=O)c1ccc2nc(NC(=O)c3ccccc3F)sc2c1
> 148 µM (inactive) | Cc1cc(C(=O)CSc2nnnn2-c2cccc(F)c2)c(C)n1CC1CCCO1 (stereo not given)
> 148 µM (inactive) | COc1ccc2sc(NC(=O)c3ccc(C)c(C)c3)nc2c1
> 148 µM (inactive) | COCCn1c(C)cc(C(=O)CSc2nnnn2-c2ccccc2)c1C
inactive | Cc1cc(C(=O)CSc2nnnn2C2CC2)c(C)n1CC1CCCO1 (stereo not given)
